Experimental findings from ChEMBL document CHEMBL2146437, “Burkholdines from Burkholderia ambifaria: antifungal agents and possible virulence factors” (J Nat Prod, 2012) are described below.

Values after ≈ are worked out from the molar mass of the structure shown.

For one data set, the system named is Candida albicans. Nature of the data set: Antifungal activity against Candida albicans. It counts as functional.
Data set [1] is described as follows: Toxicity in sheep erythrocytes assessed as concentration required to achieve 10% hemolysis after 1 hr by serial dilution method. Conditions: erythrocyte. The data set is classed as cell-based, Ovis aries. In outline:
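Sheep erythrocytes as a 0.25% suspension in phosphate-buffered saline received compound in 2-fold serial dilutions and were held 1 h at 37 °C. Cells were then pelleted at 1000g for 5 min, and supernatant absorbance was read at 540 nm. The value is the concentration giving 10% hemolysis, reported as mean ± standard deviation of two independent measurements.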

In another data set the test system is Saccharomyces cerevisiae. Nature of the data set: Antifungal activity against Saccharomyces cerevisiae. It counts as functional.
The subject of data set [2] is Aspergillus niger. Nature of the data set: Antifungal activity against Aspergillus niger. It counts as functional.
Data set [3] can be described thus: Ratio of HC10 for sheep erythrocytes to MIC for Candida albicans. The data set is classed as functional.
Data set [4] relates to Aspergillus niger. Nature of the data set: Ratio of amphotericin-B MIC to compound MIC for Aspergillus niger. The data set is classed as functional.

A word on the MIC: it is the smallest concentration in the dilution series that meets the test's criterion for growth inhibition. Low values mean inhibition by little substance, high ones a need for much substance. Take `CCCCCCCCCCC[C@H](O[C@@H]1OC[C@@H](O)[C@H](O)[C@H]1O)[C@H](O)[C@H](O)C[C@@H]1CC(=O)N[C@H](CO)C(=O)N[C@H]([C@H](O)c2ccc(O)cc2)C(=O)N[C@H](CC(N)=O)C(=O)NCC(=O)N[C@@H](CC(N)=O)C(=O)N[C@@H](CO)C(=O)N[C@@H]([C@H](O)C(N)=O)C(=O)N1`: the MIC in the data set on Candida albicans was found to be 12.5 µg/mL (≈ 10.2 µM); against Saccharomyces cerevisiae, 0.4 µg/mL (≈ 0.325 µM); in the data set with Aspergillus niger [2] it was 12.5 µg/mL (≈ 10.2 µM). Also, the HC10 in data set [1] worked out at 10 µg/mL. For the same compound, in data set [3], the Ratio turned out to be 1.

With `CCCCCCCCCCC[C@H](O)[C@H](O)[C@H](O)C[C@@H]1CC(=O)N[C@H](CO)C(=O)N[C@H]([C@H](O)c2ccc(O)cc2)C(=O)N[C@H](CC(N)=O)C(=O)NCC(=O)N[C@@H](CC(N)=O)C(=O)N[C@@H](CO)C(=O)N[C@@H]([C@H](O)C(N)=O)C(=O)N1` (relative stereo), the results for the MIC in the data set with Candida albicans, in the data set on Saccharomyces cerevisiae and in the data set on Aspergillus niger [2] were 12.5 µg/mL (≈ 11.4 µM), 1.6 µg/mL (≈ 1.46 µM) and 1.6 µg/mL (≈ 1.46 µM), respectively. In addition, the HC10 in data set [1] was found to be 4.5 µg/mL. Also, the Ratio in data set [3] came to 0.4.

As for `C[C@@H]1[C@H](O)[C@@H](C)/C=C/C=C/C=C/C=C/C=C/C=C/C=C/[C@H](O[C@@H]2O[C@H](C)[C@@H](O)[C@H](N)[C@@H]2O)C[C@@H]2O[C@](O)(C[C@@H](O)C[C@@H](O)[C@H](O)CC[C@@H](O)C[C@@H](O)CC(=O)O[C@H]1C)C[C@H](O)[C@H]2C(=O)O` [AMPHOTERICIN B], the MIC against Candida albicans, in the data set with Saccharomyces cerevisiae and in the data set on Aspergillus niger [2] was 2.5 µg/mL (≈ 2.71 µM) each time.

As to `CCCCCCCCCCC[C@H](O[C@H]1OC[C@@H](O)[C@H](O)[C@H]1O)[C@H](O)[C@H](O)C[C@@H]1CC(=O)N[C@H](CO)C(=O)N[C@H]([C@H](O)c2ccc(O)cc2)C(=O)N[C@H](CCN)C(=O)NCC(=O)N[C@@H](CC(N)=O)C(=O)N[C@@H](CO)C(=O)N[C@@H]([C@H](O)C(N)=O)C(=O)N1` [BURKHOLDINE 1215], the minimum inhibitory concentration (MIC) against Candida albicans, against Saccharomyces cerevisiae and in the data set with Aspergillus niger [2] was 0.15 µg/mL (≈ 0.123 µM) each time. Moreover, in data set [1], the HC10 is 5 µg/mL. In addition, the Ratio in data set [3] is reported as 33.

With `CCCCCCCCCCC[C@H](O[C@@H]1OC[C@@H](O)[C@H](O)[C@H]1O)[C@H](O)[C@H](O)C[C@@H]1CC(=O)N[C@H](CO)C(=O)N[C@H]([C@H](O)c2ccc(O)cc2)C(=O)N[C@H](CCN)C(=O)NCC(=O)N[C@@H](CC(N)=O)C(=O)N[C@@H](CO)C(=O)N[C@@H](CC(N)=O)C(=O)N1` [BURKHOLDINES 1119], the minimal inhibitory concentration (MIC) against Candida albicans was determined as 0.4 µg/mL (≈ 0.333 µM); with Saccharomyces cerevisiae, 0.1 µg/mL (≈ 0.0833 µM); against Aspergillus niger [2] it was 0.1 µg/mL (≈ 0.0833 µM). Moreover, in data set [1], the HC10 turned out to be 15 µg/mL. For the same compound, the results for the Ratio (in the data set on Aspergillus niger [4]; in data set [3]) were 25 and 38, respectively.

As for `CCCCCCCCCCC[C@H](O[C@@H]1OC[C@@H](O)[C@H](O)[C@H]1O)[C@H](O)[C@H](O)C[C@@H]1CC(=O)N[C@H](CO)C(=O)N[C@H]([C@H](O)c2ccc(O)cc2)C(=O)N[C@H](CC(N)=O)C(=O)NCC(=O)N[C@@H](CC(N)=O)C(=O)N[C@@H](CO)C(=O)N[C@@H](CC(N)=O)C(=O)N1` [BURKHOLDINES 1213], the values for the MIC against Candida albicans, in the data set with Saccharomyces cerevisiae and against Aspergillus niger [2] were 31 µg/mL (≈ 25.5 µM), 2 µg/mL (≈ 1.65 µM) and 2 µg/mL (≈ 1.65 µM), respectively. Also, the HC10 in data set [1] turned out to be 37 µg/mL. The Ratio in data set [3] came out at 1.
